# PostGolgi ctrl: growth inhibition of yeast control strain, primary screen, counter-screen for post-Golgi transport modulator project; AID 738, 2007; efflux-deficient yeast background strain, growth absorbance A615, 16 h; hit rate 5% among 98,000; inhibition, % at 10 µM
# PostGolgi yeast: phenotypic screen on post-Golgi transport, primary screen. post-Golgi transport phenotypic cell assay. hit rate 0.9% among 98,000. inhibition, % at 10 µM;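 further: yeast cells grown in 1536-well plates; yeast grown about 18 h at 30C before absorbance read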
# EphB4 antag: EphB4-ephrin-B2 interaction antagonists, primary screen, biochemical, TNYL-RAW peptide probe, fluorescence polarization. Ephrin type-B receptor 4 (Homo sapiens), P54760. EphB4 LBD / TNYL-RAW-Alexa532 peptide. inhibition, % at 7 µM. hit rate 0.15% among 97,000. AID 720, 2007;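 active means inhibition above the screen-wide mean inhibition plus 3 SD, cut at about 15% in these data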;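 further: 0% = DMSO wells and 100% = excess unlabeled TNYL-RAW peptide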
# Target sequence (P54760 whole entry, looked up, the tested form may be a part): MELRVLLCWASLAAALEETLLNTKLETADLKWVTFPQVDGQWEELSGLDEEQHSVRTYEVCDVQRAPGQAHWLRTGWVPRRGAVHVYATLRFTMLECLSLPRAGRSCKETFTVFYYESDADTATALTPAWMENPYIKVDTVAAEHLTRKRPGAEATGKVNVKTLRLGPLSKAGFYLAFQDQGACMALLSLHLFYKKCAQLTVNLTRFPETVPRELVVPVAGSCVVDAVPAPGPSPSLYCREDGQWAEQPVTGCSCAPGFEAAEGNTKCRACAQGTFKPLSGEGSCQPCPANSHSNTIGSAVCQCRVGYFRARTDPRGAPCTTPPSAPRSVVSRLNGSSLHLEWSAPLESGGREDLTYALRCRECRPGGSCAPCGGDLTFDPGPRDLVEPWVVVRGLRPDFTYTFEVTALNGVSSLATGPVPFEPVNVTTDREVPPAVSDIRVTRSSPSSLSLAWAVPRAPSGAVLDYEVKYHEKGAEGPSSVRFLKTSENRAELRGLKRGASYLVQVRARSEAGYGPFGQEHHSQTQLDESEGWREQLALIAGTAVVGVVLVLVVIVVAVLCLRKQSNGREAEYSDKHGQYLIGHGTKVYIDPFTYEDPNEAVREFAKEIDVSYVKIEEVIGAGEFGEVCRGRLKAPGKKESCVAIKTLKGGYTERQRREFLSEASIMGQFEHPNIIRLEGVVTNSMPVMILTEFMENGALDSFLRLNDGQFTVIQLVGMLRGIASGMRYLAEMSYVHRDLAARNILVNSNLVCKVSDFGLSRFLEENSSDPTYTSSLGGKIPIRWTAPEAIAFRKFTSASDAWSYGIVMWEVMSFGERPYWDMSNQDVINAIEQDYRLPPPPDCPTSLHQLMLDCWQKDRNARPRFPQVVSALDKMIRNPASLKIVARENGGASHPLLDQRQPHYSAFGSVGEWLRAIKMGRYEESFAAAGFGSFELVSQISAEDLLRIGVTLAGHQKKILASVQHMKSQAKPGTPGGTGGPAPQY
# tolC growth inh: growth inhibitors of E. coli tolC mutant, primary screen, strain BW25113 ΔtolC::kan, 384-well; growth inhibition, % at 10 µM (by protocol); hit rate 2.2% among 65,000; OD615;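 active means growth inhibition at or above a cutoff equal to the mean over every tested compound plus 3 SD, cut at about 60% in these data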;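 further: growth measured after 20 h incubation at 37 °C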
#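 test system = E. coli BW25113 ΔtolC::kan bacteria | medium = LB with kanamycin 50 µg/mL | signal = OD at 615 nm | schedule = 37 °C, 20 h exposure | evaluation = % inhibition of E. coli growth | compound dosing = one dose of 10 µM final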
# Ecoli WT expand: growth inhibitors of wild-type E. coli, primary screen, strain BW25113, expanded library, OD600 | OD600 absorbance | growth inhibition, % at 100 µM | hit rate 0.15% among 98,000 | AID 710, 2007;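 active means growth inhibition above about 50% at one test dose, limit read from the data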;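 further: growth measured after 20 h incubation at 37 °C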
# The depositor's hits bear a star; · = not tested or not shown. This is a sample that favours compounds with a hit; in the whole collection about 6% have one here. Unless noted, no stated cut-off is given here; in the data, active means inhibition above about 30%; inactive means the rest.
SMILES,PostGolgi ctrl,PostGolgi yeast,EphB4 antag,tolC growth inh,Ecoli WT expand
O=C(CSc1nc2ccccc2c(=O)n1Cc1ccco1)c1ccccc1,31.3*,-3.9,-11.9,30.8,-11.0
OC(CSc1ccccc1Cl)CN1CCN(c2ccc(F)cc2)CC1 (centres undefined),31.1*,27.8,2.5,·,19.0
CSc1ncccc1C(=O)OCc1ccccc1,-4.4,-8.1,-10.3,16.9,2.0
COCCCn1c2nc3ccccc3nc2c2c(=O)n(-c3ccccc3OC)cnc21,3.6,34.5*,2.6,16.5,-5.0
O=C(Cc1ccccc1)NCC1CCCO1 (centres undefined),-0.5,0.2,-2.8,·,9.0
O=S(=O)(NCC(c1cccnc1)N1CCN(c2ccc(F)cc2)CC1)c1cccs1 (centres undefined),54.6*,78.1*,·,-3.1,-2.0
Cc1cc(C)nc(-n2nc(C)cc2NC(=O)CNC(C)c2ccccc2)n1 (centres undefined),34.0*,8.3,-6.9,·,-1.0
CN(c1ccccc1)C(c1ccc(F)cc1)c1nnnn1C1CCCC1 (centres undefined),9.4,-1.8,7.3,73.4*,-15.0
OC(CSc1ccccc1Cl)CN1CCN(c2ccccc2F)CC1 (centres undefined),20.8,-5.6,11.4,·,19.0
CCCc1cc(=O)[nH]c(Nc2ccc(N3CCCCC3)cc2)n1,10.6,6.9,0.1,21.9,8.0
CCOC(=O)c1sc(-c2ccccc2)cc1NC(=O)CSc1nnnn1C,74.0*,8.8,-2.3,25.0,-16.0
Cc1[nH]nc(-c2ccc(O)c(C)c2O)c1-c1cnn(-c2ccccc2)c1,8.4,-11.3,-3.1,54.7,4.0
Cc1ccc(C)c(C(=O)Cn2ncc(Cl)c(Cl)c2=O)c1,18.4,18.4,-0.9,·,-8.0
CCc1nc(SCC(=O)c2ccc3c(c2)OCCO3)c2ccccc2n1,31.8*,-4.2,-3.7,·,-13.0
COc1ccc(S(=O)(=O)N2CCN(Cc3ccccc3)CC2)cc1,3.1,2.0,6.2,22.2,8.0
CC(C)c1ccc(-c2noc(C3CCCN(C(=O)c4ccc(F)cc4F)C3)n2)cc1 (centres undefined),14.3,-5.4,1.3,67.8*,-22.0
CCCCn1c(SCC(=O)NCc2ccccc2)nc2ccc(N3CCOCC3)cc2c1=O,35.1*,-4.8,8.0,7.2,-6.0
Cc1ccc(NC(=O)c2ccccc2)cc1OC(=O)c1ccccc1,10.1,-3.0,-2.1,·,0.0
COc1cccc(-c2nc(-c3ccc(NC(=O)c4ccncc4)cc3)no2)c1,1.0,-2.4,2.5,·,-8.0
CC(CC(C)C(=O)Nc1ccccc1C(C)(C)C)C(=O)O (centres undefined),·,·,-2.1,·,·
CCOc1cc(S(=O)(=O)N2CCN(Cc3ccccc3)CC2)ccc1Br,29.2,9.5,-4.8,63.8*,1.0
COc1ccccc1NC(=O)C1CCCN(c2nc(C)cc(C)n2)C1 (centres undefined),·,·,-2.0,·,·
Cc1cc(C)c(NC(=O)c2ccc(S(=O)(=O)N(C)C)cc2)c(C)n1,19.9,0.0,-5.7,-8.8,9.0
Cc1ccc(S(=O)(=O)NCCSc2nnnn2-c2cc(C)ccc2C)cc1,16.6,-2.6,5.4,68.0*,-11.0
COCCCn1c(N)c(-c2nc3ccccc3n2C)c2nc3ccccc3nc21,73.2*,10.2,6.2,·,5.0
SMILES,PostGolgi ctrl,PostGolgi yeast,EphB4 antag,tolC growth inh,Ecoli WT expand
CC1CC(N(C(=O)c2ccccc2Cl)c2ccccc2)c2ccccc2N1 (centres undefined),38.6*,3.2,-8.4,·,-7.0
COc1ccc(Cl)cc1C(=O)NC(=S)Nc1cc(-c2nc3ccccc3[nH]2)ccc1C,35.2*,-2.6,-16.5,·,-13.0
CC(Oc1ccc(Cl)cc1Cl)C(=O)Nc1ccncc1 (centres undefined),43.7*,57.9*,8.4,11.8,14.0
OCCNc1nc(SCc2ccccc2)nc2sc3c(c12)CCC3,74.2*,-0.9,-1.1,·,-17.0
CSc1cccc(NC(=O)CN(Cc2ccc(Cl)cc2)S(C)(=O)=O)c1,7.6,-9.2,3.4,·,-4.0
O=C(NCc1ccco1)C(C(=O)c1ccc(F)cc1)n1ccccc1=O (centres undefined),-11.1,14.0,-10.7,96.9*,8.0
COc1ccccc1N=c1oc2cc(O)ccc2cc1C(N)=O,4.2,-4.7,0.5,15.6,0.0
COc1ccc(/C=C/C(O)=C2/C(=O)N(C)C3(C)CC2c2ccccc2O3)cc1 (centres undefined),25.6,1.1,-0.1,16.8,-22.0
CCc1nc(NCCCCCO)c2nnn(Cc3ccccc3F)c2n1,3.4,-2.5,0.4,·,4.0
Cc1ccnc(Nc2nc(-c3c(C)nc4sccn34)cs2)c1,14.3,5.0,-5.5,49.1,-13.0
Cc1noc2ncnc(Oc3ccc4ccccc4c3)c12,31.1*,-7.7,8.8,·,1.0
COC(=O)c1c(NC(=O)c2ccc(C)o2)sc2c1CCCCC2,0.4,3.3,1.5,63.0*,8.0
FC(F)(F)c1nc(N2CCCC2)ncc1-c1nnnn1-c1ccc(Cl)cc1,57.5*,21.6,-1.5,·,5.0
COc1ccc(NS(=O)(=O)c2ccc3oc(SC4CCOC4=O)nc3c2)cc1 (centres undefined),3.5,15.4,2.6,·,0.0
Cc1ccc(OCc2ccc(C(=O)Nc3c(C)nn(Cc4c(F)c(F)c(F)c(F)c4F)c3C)o2)c([N+](=O)[O-])c1,39.1*,-6.0,3.7,·,-10.0
Cc1cc(N2CCN(c3ccccc3)CC2)nc(N)n1,·,·,2.6,·,·
O=C(CCS(=O)(=O)c1cccc2nonc12)N1CCCc2ccccc21,-5.3,7.5,·,12.5,4.0
CCCNCC1COc2ccccc2O1 (centres undefined),-8.7,-4.7,1.5,·,1.0
O=c1cc(O)c2c(=O)n(-c3ccccc3)c3ccccc3c2o1,5.3,-3.1,-3.1,43.4,0.0
COc1ccccc1NC(=O)N(Cc1ccccc1)c1ccccn1,44.8*,18.8,-9.4,45.2,-14.0
Cc1oc2c(C)c(O)ccc2c(=O)c1-c1cnn(-c2ccccc2)c1,3.1,4.9,-5.8,·,0.0
Brc1ccc(-c2nc3ncccn3c2NC2CCCCC2)o1,45.4*,4.2,1.6,·,-3.0
Cc1ccccc1Cn1nc(C)c(NC(=O)c2sc3ccccc3c2Cl)c1C,33.3*,1.6,0.3,·,-7.0
O=C(Nc1ccccc1C(F)(F)F)N1CCN(c2ccc3nncn3n2)CC1,-4.5,-1.1,·,-12.3,2.0
CCCCc1ccc(Nc2nc(CCC)cc(=O)[nH]2)cc1,51.6*,5.9,1.2,100.0*,2.0
CCOc1ccc(Cn2c(C)nc([N+](=O)[O-])c2SCC(O)CCl)cc1[N+](=O)[O-] (centres undefined),-3.9,-8.2,-1.7,·,4.0
COc1cc(NS(=O)(=O)c2ccc(NC(=S)NC(=O)CC(C)C)cc2)nc(OC)n1,·,·,4.4,·,·
CCCCn1c(SCC(=O)N2CCN(c3ccccc3)CC2)nc2ccsc2c1=O,42.6*,3.4,6.7,51.2,-24.0
Cc1nn2c(-c3ccccc3)nnc2c2ccccc12,30.8*,-1.1,-2.3,37.3,-5.0
COc1cccc(OC)c1NC(=O)CN1CCC(NC(=O)c2cccc(F)c2)CC1,·,·,-1.6,·,·
